From PubChem
KCNQ1 act – potentiators or activators of KCNQ1 channel, primary screen, cell-based, thallium flux, high-throughput. Potassium voltage-gated channel subfamily KQT member 1 (Homo sapiens), P51787. CHO-K1 KCNQ1, thallium flux FluxOR fluorescence; hits give high values. B-score at 10 µM. 0.35% of 310,000 active;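 active = fluorescence ratio B-score, a plate-corrected score, at least three library SD, with initial intensity B-score within 5 SD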
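Medium – assay buffer, equal DMSO in all wells · Material – CHO-K1 cell line with stable KCNQ1 potassium channel expression · Signal – kinetic FluxOR thallium fluorescence, 10-s 1-Hz baseline, 110-s post-stimulus read · Compound – single concentration per compound, DMSO matched to controls · Schedule – 37 °C overnight plating, 90-min dark dye load, 20-min compound pretreatment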
KCNK3 inh – human KCNK3 channel inhibitors, primary screen, CHO cells, FluxOR thallium flux, B-score. 0.84% of 340,000 active. FluxOR fluorescence; hits give low values. B-score at 10 µM;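 active = B-score under library mean minus 4 SD, starting fluorescence ratio at most library mean plus 5 SD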;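 note: more negative B-score means stronger inhibition of thallium flux through KCNK3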
KCNK9 block – KCNK9 potassium channel inhibitors, primary screen, HEK293 cells, thallium flux; FluxOR thallium flux fluorescence; hits give low values; 1.2% of 310,000 active; B-score at 10 µM; AID 488922, 2010;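 active = ratio B-score over 3 SD below the library mean, with starting fluorescence within 5 SD of its mean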;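 note: negative B-score means less thallium flux so channel inhibition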
hERG protect – hERG rescue from dofetilide block, primary screen, cell-based, CHO-hERG, FluxOR thallium flux, dofetilide IC70 | activation (rescue from dofetilide block), less the hit threshold, % at 10 µM | AID 1511, 2009 | 0.51% of 310,000 active | dofetilide IC70 present;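 active = activation above the mean of controls blocked by dofetilide plus 5 SD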;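 note: thallium influx through hERG after potassium depolarization seen as dye fluorescence rise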
KCNQ1 inh – inhibitors of human KCNQ1 channel, primary screen, cell-based, thallium flux, high-throughput; CHO-K1 KCNQ1, FluxOR thallium flux fluorescence; hits give high values; B-score at 10 µM; AID 2642, 2010; Potassium voltage-gated channel subfamily KQT member 1 (Homo sapiens), P51787; 1.3% of 310,000 active;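 active = compounds whose thallium flux B-score, printed positive for inhibition, exceeds three library SD while starting fluorescence stays within three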;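 note: channel opened by potassium depolarization with thallium stimulus after 20 min compound exposure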
KCNK9 inh conf – KCNK9 potassium channel inhibitors, confirmation, HEK293 cells, thallium flux, duplicate; inhibition, % at 10 µM; 43% of 4,900 active; shares compounds with KCNK9 block; FluxOR thallium flux fluorescence; AID 492992, 2010;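 active = thallium signal inhibited by more than 5 SD of the compound-free buffer control wells, on both duplicate plates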
Kir2-1 spec – mouse Kir2.1 channel inhibition, confirmation, selectivity assay for KCNK9 modulator project, cell-based, HEK293, thallium flux. shares compounds with KCNK9 block. Kir2.1 cells, FluxOR thallium flux fluorescence. inhibition, % at 10 µM. 4% of 4,900 active. AID 492993, 2010;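 active = thallium signal drop more than 5 SD beyond the mean of the no-compound control wells, seen in both duplicate plates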;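 note: signal is fluorescence rise after thallium addition divided by baseline fluorescence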
Target sequence (P35561 whole entry, looked up): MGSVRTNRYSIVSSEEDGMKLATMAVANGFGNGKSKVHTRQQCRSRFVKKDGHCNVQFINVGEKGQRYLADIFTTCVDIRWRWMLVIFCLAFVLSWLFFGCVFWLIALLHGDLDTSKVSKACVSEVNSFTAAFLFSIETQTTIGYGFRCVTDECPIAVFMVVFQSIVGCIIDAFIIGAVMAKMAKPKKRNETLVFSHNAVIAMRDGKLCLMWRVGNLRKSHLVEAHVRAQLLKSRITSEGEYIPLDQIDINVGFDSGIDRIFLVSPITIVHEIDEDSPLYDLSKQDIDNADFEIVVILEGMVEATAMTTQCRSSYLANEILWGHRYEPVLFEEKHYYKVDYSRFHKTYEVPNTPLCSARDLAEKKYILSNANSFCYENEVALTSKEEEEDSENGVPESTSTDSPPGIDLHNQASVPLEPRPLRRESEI
HEK293 Tl ctr – thallium flux in non-induced HEK293 cells, confirmation, counter-screen for KCNK9 inhibitor project, cell-based, second counter screen, non-induced KCNK9-HEK293; shares compounds with KCNK9 block; FluxOR thallium flux; inhibition, % at 10 µM; 40% of 4,900 active; AID 492997, 2010;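 active = thallium signal drop beyond 5 SD of the untreated control mean, on both duplicate plates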
KCNK3 confirm – retest of human KCNK3 channel inhibitors, confirmation, CHO cells, FluxOR thallium flux, triplicate; shares compounds with KCNK3 inh; FluxOR fluorescence; 0% buffer, 100% carvedilol maximal block; ratio percent of control, % at 10 µM; 99% of 2,400 active;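 active = ratio percent of control, averaged over triplicates, above buffer control mean plus 5 SD, cut at about 64% in these data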;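 note: ratio is the fluorescence rise from min to max over baseline after thallium stimulus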
KCNK3 uninduced – thallium flux inhibition in non-induced cells, primary screen, counter-screen for KCNK3 inhibitor project, cell-based, non-induced KCNK3 line, FluxOR thallium, triplicate; 40% of 2,400 active; thallium flux ratio (lower = more inhibition) at 10 µM; shares compounds with KCNK3 inh; non-induced KCNK3 parental cells; hits give low values;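 active = thallium flux ratio, averaged over three wells, more than 5 SD below the buffer control mean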;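 note: host cells are CHO cells without KCNK3 induction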
Each line names hits and unclear results; the compound was inactive in the other large screens (follow-up assays come after a bar, where shown). Hits are enriched below; roughly 3.1% of the tested compounds scored in any of these assays.

COc1ccc(/C=N/NC(=O)c2cccc(NC(=O)c3ccccc3Cl)c2)c(OC)c1	KCNK3 inh -10, KCNK9 block -12.1 | KCNK9 inh conf 49.0% | Kir2-1 spec inactive | HEK293 Tl ctr inactive | KCNK3 confirm 106.3 | KCNK3 uninduced inactive
CCC(NC(=O)Cc1c(C)c2c(cc(C)c3c(C)c(C)oc32)oc1=O)C(=O)O (stereo not given)	none
Cc1ccc(C(=O)N2CC3(C)CN(C(=O)c4ccc(C)cc4)CC(C)(C2)C3=O)cc1	none
COCCN1Cc2cccc(C(=O)Nc3cccc(-c4nc5ccccc5[nH]4)c3)c2C1=O	KCNK3 inh -10, KCNK9 block -13.4 | KCNK9 inh conf 58.5% | Kir2-1 spec inactive | HEK293 Tl ctr inactive | KCNK3 confirm 120.3 | KCNK3 uninduced 0.152
CCN(CC1COc2ccccc2O1)C(=O)c1ccc(Cl)c(S(=O)(=O)N2CC(C)OC(C)C2)c1 (stereo not given)	none
O=C(Nc1cccc(Cl)c1)C1=Cc2cc(Cl)ccc2OC1	none
N#Cc1ccccc1S(=O)(=O)N1CCN(C(=O)C2CCCCC2)CC1	none (no result: KCNQ1 act, KCNK9 block, hERG protect, KCNQ1 inh)
N#CCSc1nc2c(c(C3CC=CCC3)c1C#N)CCC2 (stereo not given)	KCNK9 block -8.4 | KCNK9 inh conf 34% | Kir2-1 spec inactive | HEK293 Tl ctr 42% | KCNK3 confirm 107 | KCNK3 uninduced inactive
CCOC(=O)CCSc1nc2c(c(C(F)(F)F)c1C#N)CCC2	none | KCNK9 inh conf inactive | Kir2-1 spec inactive | HEK293 Tl ctr inactive
Clc1ccc(CN(CC2CCCO2)C(c2cccs2)c2nnnn2C2CCCC2)cc1 (stereo not given)	KCNK3 inh -8.9, KCNK9 block -17.4, KCNQ1 inh 6 | KCNK9 inh conf 60.0% | Kir2-1 spec inactive | HEK293 Tl ctr 48.5% | KCNK3 confirm 110.3 | KCNK3 uninduced 0.153
CCOC(=O)/C(C#N)=C1\Nc2ccccc2N=C1N(CC(C)C)CC(C)C	none
O=C(CNc1ccccc1F)Nc1cccc2ccccc12	KCNK3 inh -14, KCNK9 block -12 | KCNK9 inh conf 49% | Kir2-1 spec inactive | HEK293 Tl ctr inactive | KCNK3 confirm 112 | KCNK3 uninduced 0.16
COCCNC(=O)CN1C(=O)c2cccc3cccc1c23	none
Clc1cccc(-c2nnc(SC/C=C/c3ccccc3)n2Cc2ccco2)c1	KCNK3 inh -11.8, KCNK9 block -15 | KCNK9 inh conf 44.5% | Kir2-1 spec 74.0% | HEK293 Tl ctr 38.5% | KCNK3 confirm 109.7 | KCNK3 uninduced 0.153
OC(CNc1nc(C(F)(F)F)nc2ccccc12)c1ccccc1 (stereo not given)	KCNK3 inh -13, KCNK9 block -12 | KCNK9 inh conf 61% | Kir2-1 spec inactive | HEK293 Tl ctr inactive | KCNK3 confirm 118 | KCNK3 uninduced inactive
